In the library only some 1.9% were active in any assay of this set; here they are far more common.
Scp-1 inhibitor: Scp-1 (human) phosphatase inhibition; hit rate 0.88% among 340,000; Recombinant Scp1, phosphopeptide, malachite green phosphate absorbance; Q9GZU7; inhibition, % at 20 µM;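 active = inhibition above about 50% at 20 µM, limit read from the data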
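Incubation: 45 min enzyme reaction at room temperature / System: truncated SCP-1 phosphatase (76-261aa) / Reagent: Phospho 17-mer peptide substrate / Buffer or medium: Acidic Tris acetate buffer with magnesium and detergent / Signal: absorbance at 630 nm / Doses: one concentration, 20 µM, with 1.0% DMSO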
LMPTP inh: blocks human LMPTP phosphatase; P24666; recombinant LMPTP-A, OMFP fluorogenic substrate, fluorescence intensity; inhibition, % at 20 µM; hit rate 0.22% among 360,000;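 active = compounds that cut the enzyme signal by at least half of the control window in the single-dose screen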
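test system = LMPTP-A | amount = 0.625 nM LMPTP-A final | reagent = fluorogenic phosphatase substrate OMFP at 400 µM final | incubation = 50 min at room temperature | benchmarks = no-enzyme low control, uninhibited high control | medium = Bis-Tris pH 6.0, DTT, detergent | signal = fluorescence intensity of OMFP turnover product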
FAS TE block: inhibitors of human fatty acid synthase thioesterase domain. recombinant FAS-TE, OMFH fluorogenic substrate, fluorescence endpoint. inhibition, % at 15 µM. hit rate 0.67% among 360,000. AID 602261;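 active = compounds whose normalised, plate-corrected inhibition of enzyme fluorescence in the single-dose primary screen is 50% or more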
STEP block: STEP (human) phosphatase inhibition; P54829; recombinant STEP, OMFP fluorogenic substrate, fluorescence; inhibition, % at 20 µM; hit rate 0.25% among 360,000;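 active = inhibition at 20 µM, scaled per plate between control wells, above about 37%, limit read from the data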
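material = STEP tyrosine phosphatase | reagent = fluorogenic phosphatase substrate OMFP at 25 µM final | doses = single compound dose of 20 µM, 1% DMSO final | schedule = 20 min reaction, room temperature, in the dark | measured by = fluorescence, 480/540 nm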
SUMO1 PPI mod: alters human SUMO1 binding to SIM partners. P63165. SUMO1 binding to a labelled peptide, TR-FRET, 1 h. inhibition, % at 20 µM. hit rate 0.33% among 360,000. AID 602429; in the data active = inhibition above about 37%
Of the large screens only hits and unclear results are named; the others gave an inactive call.

c1nc(SSc2ncnc3nc[nH]c23)c2[nH]cnc2n1	LMPTP inh 47
Cc1ccc(-c2cn3cccc(C)c3n2)cc1	none
O=C(COC(=O)c1ccco1)Nc1ccc2[nH]c(=O)[nH]c2c1	SUMO1 PPI mod 50.6
C#CCN(C[C@H]1[C@H](OC(=O)NCc2ccccc2)[C@H](OC(=O)NCc2ccccc2)C[C@@H](C(=O)OC)[C@H]1C(=O)OC)S(=O)(=O)c1ccc(C)cc1	none (no result: Scp-1 inhibitor)
Cc1cn(-c2cc(NC(=O)c3ccc(C)c(NC(=O)c4cccc(-c5cn[nH]c(=O)c5)c4)c3)cc(C(F)(F)F)c2)cn1	SUMO1 PPI mod 73.3
CCC(CO)Oc1cc(NC(=O)c2cccc(OC)c2)c2ncn(C(C)C)c2c1 (configuration not stated)	SUMO1 PPI mod 61
CC(=O)NC(NC(C)=O)c1ccc(N(C)C)cc1	Scp-1 inhibitor 52.3
OCCN1CCN(c2ncnc3c2ncn3[C@H]2CN(Cc3ccc(F)cc3)C[C@@H](CO)O2)CC1	none (no result: Scp-1 inhibitor)
COc1ccc(-c2coc3c(C)c4oc(=O)c(CC(=O)O)c(C)c4cc23)cc1	none
COC(=O)[C@@]12C[C@@H](CC(=O)N3CCC(c4ccccc4)CC3)C(=O)N(Cc3cccc4ccccc34)C1=CCC(C)(C)C2	none (no result: Scp-1 inhibitor, FAS TE block, STEP block)
O=C(Nc1ccccc1F)NC1CCCCCCC1	none
CCn1cc(C(=O)O)c(=O)c2cc(F)c(N3CCN(C(=S)NC(=O)c4ccccc4Br)CC3)cc21	LMPTP inh 68
C#CCOCCOCCOCCNc1nc(N2CCN(C(=O)CCCCCCCCCCNC(=O)[C@H](CCCCN)n3cc(C[C@@H](C)CC)nn3)CC2)nc(N2CCN(C(=O)CCCCCCCCCCNC(=O)[C@H](CCCCN)n3cc(C[C@@H](C)CC)nn3)CC2)n1	Scp-1 inhibitor 53.0, SUMO1 PPI mod 66.6
Nc1c(C=C2C=CC(=O)C=C2)c(=O)nc2sc(CC(=O)N3CCCCC3)nn12	none
Cc1ccc([N+](=O)[O-])cc1N=Nc1c(-c2ccc([N+](=O)[O-])cc2)[nH]n(C(N)=S)c1=O	Scp-1 inhibitor 63
C#CCOCCOCCOCCNc1nc(N2CCN(C(=O)CCCCCCCCCCNC(=O)[C@H](CCCCN)n3cc(CCO)nn3)CC2)nc(N2CCN(C(=O)CCCCCCCCCCNC(=O)[C@H](CCCN=C(N)N)n3cc(C[C@@H](C)CC)nn3)CC2)n1	SUMO1 PPI mod 90.1
C=C(C)C(=O)Nc1cccc(C2=NOC3(C2)C[C@@H](C(N)=O)N(C(=O)c2ccc(Cl)cc2)C3)c1 (some centres not stated)	Scp-1 inhibitor 71 (no result: LMPTP inh, FAS TE block, STEP block, SUMO1 PPI mod)
CCCCNc1ncnc2[nH]ncc12	none
CN(C)C(=O)c1cc(Cl)ccc1Sc1cc(Cl)ccc1Cl	none
Cc1nnc(NC(=O)c2cc(-c3ccco3)nc3ccccc23)s1	none (no result: Scp-1 inhibitor)
Cc1ccc(C(=O)Nc2ccncc2)cc1[N+](=O)[O-]	none
O=C(N[C@H]1CC[C@H](CCNC(=O)C2CC2)O[C@@H]1CO)c1ccccn1	none (no result: Scp-1 inhibitor, FAS TE block, STEP block)
COc1ccc(S(=O)(=O)NCc2csc(-c3cccnc3)n2)cc1	SUMO1 PPI mod 43.2
O=C1NC[C@@H](CCCCN2C[C@H](Cc3ccc(O)cc3)N(CCc3ccc(O)cc3)C(=O)C2=O)N(CCc2ccc(O)cc2)C1=O	SUMO1 PPI mod 44 (no result: Scp-1 inhibitor, STEP block)
C=C1C(=O)OCC2C(C(=O)O)=CC3C(C)C(C)=CC123 (configuration not stated)	none (no result: Scp-1 inhibitor)
O=Cc1cccn1-c1c(C(=O)O)cnn1-c1ccccc1	SUMO1 PPI mod 42
COc1ccc(NC(=O)c2cc(-c3ccco3)nc3ccccc23)cn1	Scp-1 inhibitor 67
Nc1cccc2[nH]c(C(F)(F)F)nc12	SUMO1 PPI mod 68
C=CCc1cccc2cc(C(=O)Nc3ccc(S(=O)(=O)Nc4nnc(CC)s4)cc3)c(=O)oc12	Scp-1 inhibitor 101, STEP block 91
O=C(/C=C/c1ccco1)Nc1cccc2cccnc12	LMPTP inh 50
N#CC(C#N)=C1NC(N)=C(C#N)C(c2ccccc2)=C1C#N	SUMO1 PPI mod 40.5 (no result: Scp-1 inhibitor)
NS(=O)(=O)c1ccc(N=Nc2c[nH]c(=O)c(O)c2)cc1	Scp-1 inhibitor 70
Oc1ccc(N=Cc2ccc(OCc3ccccc3)cc2)cc1	SUMO1 PPI mod 63
COC(=O)C1C2C=CC(C3CC23)C1C(=O)OCC(=O)c1ccccc1 (configuration not stated)	SUMO1 PPI mod 45.2
CC(C)(C)c1ccccc1NC(=O)NC1CCN(Cc2c(F)cccc2Cl)CC1	none

Source: PubChem BioAssay
